# According to ChEMBL document CHEMBL1255289, “In vitro antifungal activities of isavuconazole (BAL4815), voriconazole, and fluconazole against 1,007 isolates of zygomycete, Candida, Aspergillus, Fusarium, and Scedosporium species” (2008):
# How the values were obtained:
# Type in all cases: functional
# Aspergillus sp. [1] = assay: Antifungal activity against Aspergillus sp. isolates after 48 hrs by CLSI M38-A procedure based assay
# Outline: (§1)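 Aspergillus isolates tested by CLSI M38-A broth microdilution at final 0.015–16 µg/ml and 35°C. Plates were read macroscopically at 48 h. The MIC was the lowest concentration producing complete inhibition of growth (MIC-0).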
# Mucor [2] = assay: Antifungal activity against Mucor isolates assessed as lowest compound concentration that produced slight growth or approximately 25% of that of growth control after 24 hrs by CLSI M38-A procedure based assay
# Outline: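 Clinical isolates were kept at –70°C as spore suspensions in sterile water and subcultured on potato dextrose or Sabouraud agar before testing. Broth microdilution used DMSO stocks in trays stored at –70°C, with final drug 0.015–16 µg/ml.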
# Candida = assay: Antifungal activity against Candida sp. isolates by Etest
# Outline: (§2)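 Etest on RPMI agar with 2% glucose, swab-inoculated with the microdilution spore or yeast suspension taken before its 50-fold dilution. Plates were incubated at 35°C and read at 48 h. The MIC was the ellipse–scale intercept, raised to the next twofold dilution step.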
# Pichia kudriavzevii = assay: Antifungal activity against Candida krusei isolates after 48 hrs by CLSI M27-A2 procedure based assay
# Outline: (§3)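 Candida isolates tested by CLSI M27-A2 broth microdilution at final 0.015–16 µg/ml, or 0.125–128 µg/ml for the comparator azole. Incubation was at 35°C with a visual read at 48 h. MIC-2 was the lowest concentration giving a prominent turbidity drop, about 50% growth inhibition.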
# Mucor [3] = assay: Antifungal activity against Mucor isolates by Etest
# Outline: (§4)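 Etest. The spore inoculum used for microdilution, taken before the 50-fold dilution, was swabbed onto RPMI agar with 2% glucose, strips applied, and plates held at 35°C and read at 24 h. The MIC was where the inhibition ellipse met the strip scale, rounded up to the next twofold dilution.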
# Absidia [4] = assay: Antifungal activity against Absidia isolates assessed as lowest compound concentration that produced complete inhibition of microbial growth after 24 hrs by CLSI M38-A procedure based assay
# Outline: (§5)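 Zygomycete isolates subcultured on potato dextrose or Sabouraud agar, then tested by CLSI M38-A broth microdilution. Drugs were serially diluted in plates at final 0.015–16 µg/ml and incubated at 35°C. Plates were read by eye at 24 h. MIC-0 was the lowest concentration giving complete growth inhibition.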
# Aspergillus flavus [5] = assay: Antifungal activity against Aspergillus flavus isolates by Etest; outline: as §2
# Aspergillus flavus [6] = assay: Antifungal activity against Aspergillus flavus isolates after 48 hrs by CLSI M38-A procedure based assay; outline: as §1
# Rhizopus [7] = assay: Antifungal activity against Rhizopus isolates assessed as lowest compound concentration that produced slight growth or approximately 25% of that of growth control after 24 hrs by CLSI M38-A procedure based assay
# Outline: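 Rhizopus isolates tested by CLSI M38-A broth microdilution at final 0.015–16 µg/ml, 35°C, read by eye at 24 h.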
# Scedosporium apiospermum [8] = assay: Antifungal activity against Scedosporium apiospermum isolates assessed as lowest compound concentration that produced complete inhibition of microbial growth after 24 hrs by CLSI M38-A procedure based assay
# Rhizopus [9] = assay: Antifungal activity against Rhizopus isolates by Etest; outline: as §4
# Syncephalastrum = assay: Antifungal activity against Syncephalastrum isolates assessed as lowest compound concentration that produced complete inhibition of microbial growth after 24 hrs by CLSI M38-A procedure based assay; outline: as §5
# Candida tropicalis = assay: Antifungal activity against Candida tropicalis isolates after 48 hrs by CLSI M27-A2 procedure based assay; outline: as §3
# Mucor [10] = assay: Antifungal activity against Mucor isolates assessed as lowest compound concentration that produced complete inhibition of microbial growth after 24 hrs by CLSI M38-A procedure based assay; outline: as §5
# Lomentospora prolificans [11] = assay: Antifungal activity against Scedosporium prolificans isolates assessed as lowest compound concentration that produced complete inhibition of microbial growth after 24 hrs by CLSI M38-A procedure based assay
# Absidia [12] = assay: Antifungal activity against Absidia isolates by Etest; outline: as §4
# Rhizopus [13] = assay: Antifungal activity against Rhizopus isolates assessed as lowest compound concentration that produced complete inhibition of microbial growth after 24 hrs by CLSI M38-A procedure based assay; outline: as §5
# Lomentospora prolificans [14] = assay: Antifungal activity against Scedosporium prolificans isolates assessed as lowest compound concentration that produced slight growth or approximately 25% of that of growth control after 24 hrs by CLSI M38-A procedure based assay
# Fusarium = assay: Antifungal activity against Fusarium sp. isolates assessed as lowest compound concentration that produced slight growth or approximately 25% of that of growth control after 24 hrs by CLSI M38-A procedure based assay
# Scedosporium apiospermum [15] = assay: Antifungal activity against Scedosporium apiospermum isolates assessed as lowest compound concentration that produced slight growth or approximately 25% of that of growth control after 24 hrs by CLSI M38-A procedure based assay
# Aspergillus sp. [16] = assay: Antifungal activity against Aspergillus sp. isolates by Etest; outline: as §2
# Aspergillus niger = assay: Antifungal activity against Aspergillus niger isolates by Etest; outline: as §2
# Cunninghamella = assay: Antifungal activity against Cunninghamella isolates assessed as lowest compound concentration that produced complete inhibition of microbial growth after 24 hrs by CLSI M38-A procedure based assay; outline: as §5
structure (smiles),measurement,setting,value
C[C@@H](c1nc(-c2ccc(C#N)cc2)cs1)[C@](O)(Cn1cncn1)c1cc(F)ccc1F [ISAVUCONAZOLE],MFC,Aspergillus sp. [1],0.25 µg/mL
same,MIC,Aspergillus sp. [1],0.25 µg/mL
same,MIC50,Mucor [2],1 µg/mL
same,MIC90,Mucor [2],8 µg/mL
same,MIC,Candida,0.004 µg/mL
same,MFC,Pichia kudriavzevii,0.5 µg/mL
same,MIC,Pichia kudriavzevii,0.125 µg/mL
same,MIC,Mucor [3],0.19 µg/mL
same,MIC50,Mucor [3],2 µg/mL
same,MIC90,Mucor [3],> 32 µg/mL
same,MFC,Absidia [4],4 µg/mL
same,MIC,Absidia [4],1 µg/mL
same,MIC,Aspergillus flavus [5],0.016 µg/mL
same,MIC50,Aspergillus flavus [5],0.38 µg/mL
same,MIC90,Aspergillus flavus [5],0.5 µg/mL
same,MFC50,Aspergillus flavus [6],1 µg/mL
same,MFC90,Aspergillus flavus [6],1 µg/mL
same,MFC,"Aspergillus flavus [6]; Aspergillus flavus, 48 h",0.5 µg/mL
same,MIC50,"Aspergillus flavus [6]; Aspergillus flavus, 48 h",1 µg/mL
same,MIC90,"Aspergillus flavus [6]; Aspergillus flavus, 48 h",1 µg/mL
same,MIC,Rhizopus [7],0.5 µg/mL
same,MIC50,Rhizopus [7],0.5 µg/mL
same,MIC90,Rhizopus [7],4 µg/mL
same,MFC50,Scedosporium apiospermum [8],8 µg/mL
same,MFC90,Scedosporium apiospermum [8],>16 µg/mL
same,MFC,"Scedosporium apiospermum [8]; Scedosporium apiospermum, 24 h",2 µg/mL
same,MIC50,"Scedosporium apiospermum [8]; Scedosporium apiospermum, 24 h",4 µg/mL
same,MIC90,"Scedosporium apiospermum [8]; Scedosporium apiospermum, 24 h",4 µg/mL
same,MIC50,Rhizopus [9],1 µg/mL
same,MIC90,Rhizopus [9],> 32 µg/mL
same,MFC,Syncephalastrum,1 µg/mL
same,MIC,Syncephalastrum,0.25 µg/mL
same,MFC50,Candida tropicalis,>16 µg/mL
same,MFC90,Candida tropicalis,>16 µg/mL
same,MFC,"Candida tropicalis; Candida tropicalis, 48 h",2 µg/mL
same,MIC,"Candida tropicalis; Candida tropicalis, 48 h",< 0.015 µg/mL
same,MIC50,"Candida tropicalis; Candida tropicalis, 48 h",< 0.015 µg/mL
same,MIC90,"Candida tropicalis; Candida tropicalis, 48 h",0.06 µg/mL
same,MFC50,Mucor [10],8 µg/mL
same,MFC90,Mucor [10],>16 µg/mL
same,MFC,"Mucor [10]; Mucor, 24 h",2 µg/mL
same,MIC50,"Mucor [10]; Mucor, 24 h",2 µg/mL
same,MIC90,"Mucor [10]; Mucor, 24 h",16 µg/mL
same,MFC50,Lomentospora prolificans [11],>16 µg/mL
same,MFC90,Lomentospora prolificans [11],>16 µg/mL
same,MFC,"Lomentospora prolificans [11]; Lomentospora prolificans, 24 h",> 16 µg/mL
same,MIC,"Lomentospora prolificans [11]; Lomentospora prolificans, 24 h",> 16 µg/mL
same,MIC,Absidia [12],0.25 µg/mL
same,MFC50,Rhizopus [13],4 µg/mL
same,MFC90,Rhizopus [13],>16 µg/mL
same,MFC,"Rhizopus [13]; Rhizopus, 24 h",1 µg/mL
same,MIC,"Rhizopus [13]; Rhizopus, 24 h",1 µg/mL
same,MIC50,"Rhizopus [13]; Rhizopus, 24 h",1 µg/mL
same,MIC90,"Rhizopus [13]; Rhizopus, 24 h",16 µg/mL
same,MIC,Lomentospora prolificans [14],4 µg/mL
same,MIC50,Fusarium,16 µg/mL
same,MIC90,Fusarium,> 16 µg/mL
same,MIC50,Scedosporium apiospermum [15],1 µg/mL
same,MIC90,Scedosporium apiospermum [15],2 µg/mL
same,MIC,Aspergillus sp. [16],0.02 µg/mL
same,MIC,Aspergillus niger,0.094 µg/mL
same,MIC50,Aspergillus niger,0.5 µg/mL
same,MIC90,Aspergillus niger,0.75 µg/mL
same,MFC,Cunninghamella,16 µg/mL
